Reference: ChEMBL document CHEMBL1938388, “Design, synthesis and biological evaluation of new naphtalene diimides bearing isothiocyanate functionality” (Eur J Med Chem, 2012)
Calls of active or inactive are those of the source. The calls are words filed in the database; no cut-off is given here.

What was measured:
[1] = test system: Jurkat; assay: Cell cycle arrest in human Jurkat T cells assessed as accumulation at G2/M phase at 0.5 to 1 uM after 24 hrs by flow cytometric analysis; type: functional, cell-based
Method in brief: (§1)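 Jurkat cells exposed 24 h to a range of concentrations, fixed in ice-cold ethanol, stained with propidium iodide-containing cell cycle reagent for 30 min at room temperature in the dark; G1, S and G2/M fractions from flow cytometry. Mean ± SEM of four independent experiments.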

[2] = test system: Jurkat; assay: Cytotoxicity against human Jurkat T cells assessed as necrotic cells at 0.1 to 16 uM after 72 hrs by flow cytometric analysis; type: functional, cell-based
Method in brief: (§2)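 After 72 h exposure of Jurkat cells, 2 × 10^4 cells were stained with an Annexin V-PE/7-AAD cocktail for 20 min at room temperature in the dark. Necrotic cells were scored by flow cytometry.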

[3] = test system: Jurkat; assay: Cell cycle arrest in human Jurkat T cells assessed as accumulation at G1 phase at 0.5 to 1 uM after 24 hrs by flow cytometric analysis (reference value: 63%); type: functional; method in brief: as §1
[4] = test system: Jurkat; assay: Induction of apoptosis in human Jurkat T cells assessed as increase in phosphatidylserine level after 24 hrs by flow cytometric analysis; type: functional, cell-based
[5] = test system: Jurkat; assay: Induction of apoptosis in human Jurkat T cells assessed as decrease in membrane potential at 1 uM after 24 hrs by JC-1 staining-based flow cytometric analysis; type: functional; parameters: scale not given: the % may be the effect or the level left
[6] = test system: Jurkat; assay: Growth inhibition in human Jurkat T cells assessed as suppression into cell cycle progression at 4 uM after 24 hrs by flow cytometric analysis; type: functional; conditions: read-out: GI
Method in brief: (§3)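 Jurkat cells were treated 24 h at graded concentrations, and cell growth inhibition was measured by flow cytometry. Mean ± SEM of at least three independent experiments.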

[7] = test system: Jurkat; assay: Ratio IC50 for sulforaphane to compound for human Jurkat T cells; type: functional
[8] = test system: Jurkat; assay: Growth inhibition in human Jurkat T cells assessed as suppression into cell cycle progression at 2 uM after 24 hrs by flow cytometric analysis; type: functional; method in brief: as §3
[9] = test system: Jurkat; assay: Induction of apoptosis in human Jurkat T cells assessed as increase in phosphatidylserine level at 0.5 to 4 uM after 24 hrs by flow cytometric analysis; type: functional, cell-based
[10] = test system: Jurkat; assay: Cytotoxicity against human Jurkat T cells assessed as decrease in cell viability after 24 hrs by flow cytometric analysis; type: functional, cell-based
Method in brief: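 Jurkat cultures kept in exponential growth (split every third day to 1 × 10^5 cells/ml) were treated for one cell cycle (24 h) at graded concentrations. Viability was read right after treatment by flow cytometry after 5 min propidium iodide-based stain at room temperature. IC50 was interpolated from the dose-response curve; ≥3 independent experiments, mean ± SEM.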

[11] = test system: Jurkat; assay: Induction of apoptosis in human Jurkat T cells assessed as caspase 8 activation after 24 hrs by FAM-LETD-FMK staining-based flow cytometric analysis
[12] = test system: Jurkat; assay: Induction of apoptosis in human Jurkat T cells assessed as decrease in membrane potential after 24 hrs by JC-1 staining-based flow cytometric analysis; type: functional, cell-based
[13] = test system: Jurkat; assay: Induction of apoptosis in human Jurkat T cells assessed as decrease in membrane potential at 2 uM after 24 hrs by JC-1 staining-based flow cytometric analysis; type: functional; parameters: scale not given: the % may be the effect or the level left
[14] = test system: Jurkat; assay: Cell cycle arrest in human Jurkat T cells assessed as accumulation at S phase at 0.5 to 1 uM after 24 hrs by flow cytometric analysis (reference value: 20%); type: functional; method in brief: as §1
[15] = test system: Jurkat; assay: Induction of apoptosis in human Jurkat T cells assessed as increase in necrotic cells at 4 uM after 24 hrs by 7-AA staining-based flow cytometric analysis; type: functional, cell-based
[16] = test system: Jurkat; assay: Induction of apoptosis in human Jurkat T cells assessed as caspase 8 activation at 0.5 to 2 uM after 24 hrs by FAM-LETD-FMK staining-based flow cytometric analysis
[17] = test system: Jurkat; assay: Induction of apoptosis in human Jurkat T cells assessed as decrease in membrane potential at 0.5 to 2 uM after 24 hrs by JC-1 staining-based flow cytometric analysis; type: functional, cell-based
[18] = test system: Jurkat; assay: Induction of apoptosis in human Jurkat T cells assessed as decrease in membrane potential at 0.75 uM after 24 hrs by JC-1 staining-based flow cytometric analysis; type: functional; parameters: scale not given: the % may be the effect or the level left
[19] = test system: Jurkat; assay: Growth inhibition in human Jurkat T cells assessed as suppression into cell cycle progression at 8 uM after 24 hrs by flow cytometric analysis; type: functional; conditions: read-out: GI; method in brief: as §3
[20] = test system: Jurkat; assay: Cytotoxicity against human Jurkat T cells assessed as necrotic cells at 1 uM after 72 hrs by flow cytometric analysis; type: functional; method in brief: as §2
[21] = test system: Jurkat; assay: Induction of apoptosis in human Jurkat T cells assessed as increase in phosphatidylserine level at 2 uM after 24 hrs by flow cytometric analysis; type: functional, cell-based
Method in brief: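 Jurkat T leukemia cells were exposed for 24 h. Aliquots of 2 × 10^4 cells were then stained with Guava Nexin Reagent, which contains Annexin V-PE for phosphatidylserine exposure and 7-AAD for membrane-permeable, necrotic cells. Staining ran 20 min at room temperature in the dark, followed by flow cytometry. Data are mean ± SEM of at least three independent experiments. Friedman test, Dunn's post test.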

[22] = test system: Jurkat; assay: Induction of apoptosis in human Jurkat T cells assessed as increase in necrotic cells at 1.5 uM after 24 hrs by 7-AA staining-based flow cytometric analysis; type: functional, cell-based
[23] = test system: Jurkat; assay: Induction of apoptosis in human Jurkat T cells assessed as decrease in membrane potential at 0.5 uM after 24 hrs by JC-1 staining-based flow cytometric analysis; type: functional; parameters: scale not given: the % may be the effect or the level left
[24] = test system: Jurkat; assay: Induction of apoptosis in human Jurkat T cells assessed as caspase 8 activation at 0.25 to 1 uM after 24 hrs by FAM-LETD-FMK staining-based flow cytometric analysis
[25] = test system: Jurkat; assay: Cell cycle arrest in human Jurkat T cells assessed as accumulation at S phase at 0.25 to 0.5 uM after 24 hrs by flow cytometric analysis; type: functional, cell-based; method in brief: as §1
[26] = test system: Jurkat; assay: Growth inhibition in human Jurkat T cells assessed as suppression into cell cycle progression at 1.5 uM after 24 hrs by flow cytometric analysis; type: functional; conditions: read-out: GI; method in brief: as §3
[27] = test system: Jurkat; assay: Cell cycle arrest in human Jurkat T cells assessed as accumulation at G1 phase at 0.25 to 0.5 uM after 24 hrs by flow cytometric analysis (reference value: 58%); type: functional; method in brief: as §1
[28] = test system: Jurkat; assay: Induction of apoptosis in human Jurkat T cells assessed as decrease in membrane potential at 0.25 to 1 uM after 24 hrs by JC-1 staining-based flow cytometric analysis; type: functional, cell-based
[29] = test system: Jurkat; assay: Growth inhibition in human Jurkat T cells assessed as suppression into cell cycle progression at 1 uM after 24 hrs by flow cytometric analysis; type: functional; conditions: read-out: GI; method in brief: as §3
[30] = test system: Jurkat; assay: Induction of apoptosis in human Jurkat T cells assessed as increase in phosphatidylserine level at 0.25 to 1.5 uM after 24 hrs by flow cytometric analysis; type: functional, cell-based
[31] = test system: Jurkat; assay: Cell cycle arrest in human Jurkat T cells assessed as accumulation at G2/M phase at 0.25 to 0.5 uM after 24 hrs by flow cytometric analysis; type: functional, cell-based; method in brief: as §1
[32] = test system: Jurkat; assay: Growth inhibition in human Jurkat T cells assessed as suppression into cell cycle progression at 3 uM after 24 hrs by flow cytometric analysis; type: functional; conditions: read-out: GI; method in brief: as §3
[33] = test system: Jurkat; assay: Cell cycle arrest in human Jurkat T cells assessed as accumulation at G2/M phase at 0.25 to 0.5 uM after 24 hrs by flow cytometric analysis (reference value: 29%); type: functional; method in brief: as §1
[34] = test system: Jurkat; assay: Growth inhibition in human Jurkat T cells assessed as suppression into cell cycle progression at 0.75 uM after 24 hrs by flow cytometric analysis; type: functional; conditions: read-out: GI; method in brief: as §3
[35] = test system: Jurkat; assay: Induction of apoptosis in human Jurkat T cells assessed as increase in necrotic cells at 1 uM after 24 hrs by 7-AA staining-based flow cytometric analysis; type: functional, cell-based
[36] = test system: Jurkat; assay: Cell cycle arrest in human Jurkat T cells assessed as accumulation at S phase at 0.25 to 0.5 uM after 24 hrs by flow cytometric analysis (reference value: 21%); type: functional; method in brief: as §1
[37] = test system: Jurkat; assay: Cell cycle arrest in human Jurkat T cells assessed as accumulation at G1 phase at 0.25 to 0.5 uM after 24 hrs by flow cytometric analysis (reference value: 56%); type: functional; method in brief: as §1
[38] = test system: Jurkat; assay: Induction of apoptosis in human Jurkat T cells assessed as caspase 8 activation at 0.25 to 0.75 uM after 24 hrs by FAM-LETD-FMK staining-based flow cytometric analysis
[39] = test system: Jurkat; assay: Induction of apoptosis in human Jurkat T cells assessed as increase in phosphatidylserine level at 0.25 to 1 uM after 24 hrs by flow cytometric analysis; type: functional, cell-based
[40] = test system: Jurkat; assay: Induction of apoptosis in human Jurkat T cells assessed as decrease in membrane potential at 0.25 to 0.75 uM after 24 hrs by JC-1 staining-based flow cytometric analysis; type: functional, cell-based
[41] = test system: Jurkat; assay: Induction of apoptosis in human Jurkat T cells assessed as increase in apoptotic cells at 0.75 uM after 24 hrs by 7-AA staining-based flow cytometric analysis relative to sulforaphane

Row | Compound | Activity [2] | Activity [4] | Ratio IC50 [7] | Activity [10] | IC50 [10] [µM] | Activity [11] | Activity [12] | Activity [13] [%] | Activity [18] [%] | Activity [20] [%] | Activity [23] [%] | inhibition of growth at 1 µM [29] [%] | further results
1 | CN(C)CCN1C(=O)c2ccc3c4c(ccc(c24)C1=O)C(=O)N(CCN=C=S)C3=O | Active | Dose-dependent effect | 8 | Dose-dependent effect | 1.91 | Dose-dependent effect | Dose-dependent effect | 100 | 100 | 100 | – | – | Activity [1]: inactive; Activity [3]: 68%; Activity [5]: 53%; inhibition of growth at 4 µM [6]: 40%; inhibition of growth at 2 µM ([8]; read-out: GI): 30%; Activity [9]: Active; Activity [14]: 15%; Activity [15]: Active; Activity [16]: 56%; Activity [17]: Active; inhibition of growth at 8 µM [19]: 90%
2 | CC[C@@]1(O)C(=O)OCc2c1cc1n(c2=O)Cc2cc3ccccc3nc2-1 | – | – | – | – | – | – | – | – | – | – | – | – | Activity [21]: Active
3 | O=C1c2ccc3c4c(ccc(c24)C(=O)N1CCN=C=S)C(=O)N(CCN=C=S)C3=O | Active | Dose-dependent effect | 17 | Dose-dependent effect | 0.89 | Dose-dependent effect | Dose-dependent effect | 100 | 100 | 100 | 50.6 | 40 | Activity [22]: Active; Activity [24]: 66%; Activity [25]: Active; inhibition of growth at 1.5 µM [26]: 58%; Activity [27]: 68%; Activity [28]: Active; Activity [30]: Active; Activity [31]: Active; inhibition of growth at 3 µM [32]: 94%
4 | C[S+]([O-])CCCCN=C=S (stereo unspecified) [SULFORAPHANE] | – | – | – | – | 15 | – | – | – | – | – | – | – | –
5 | O=C1c2ccc3c4c(ccc(c24)C(=O)N1CCCN=C=S)C(=O)N(CCCN=C=S)C3=O | Active | Dose-dependent effect | 35 | Dose-dependent effect | 0.43 | Dose-dependent effect | Dose-dependent effect | 100 | 100 | 100 | 47.1 | 65 | Activity [33]: 22%; inhibition of growth at 0.75 µM [34]: 30%; Activity [35]: Active; Activity [36]: 13%; Activity [37]: 68%; growth inhibition (GI) [8]: Active; Activity [38]: 68%; Activity [39]: Active; Activity [40]: Active; fold change (FC) [41]: 40
